{"source": "the RNAGym collection of RNA variant scans (doi:10.1126/science.aae0568)", "parents": {"B1": {"name": "tRNA (parent)", "chain": "GUUCCGUUGGCGUAAUGGUAACGCGUCUCCCUCCUAAGGAGAAGACUGCGGGUUCGAGUCCCGUACGGAACG"}}, "note": "Fewer inactive variants are shown than the library holds."}
{"variants_of": "B1", "experiment": "yeast fitness relative to wild type (ratio to wild type); higher = fitter; tRNA-Arg(CCU), competitive growth, 37 C, YPD", "summary_of_the_method": "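A pool of Saccharomyces cerevisiae strains, each with a tRNA-Arg(CCU) gene variant at the native genomic locus, was competed in YPD at 37°C for 24 hours across six parallel replicates. The variants had been chemically synthesised at a 3% per-site mutation rate over 69 sites, and gene amplicons before and after competition were read by 100-nucleotide paired-end sequencing. Darwinian fitness relative to wild type rested on changes in genotype frequencies. Genotypes required ≥ 100 starting reads, and estimates < 0.5 were set to 0.5.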"}
{"variant": "GUUCCAUUGGCGUAAUGGUAACGCGUCUCCCUCCUAGGGAGAAGACUGCGGGUUCGAGUCCCGUACGAGACG", "note": "[G6A A37G G68A A69G]", "yeast fitness": 0.545}
{"variant": "GUUCCAUUGGCGUAAUGGUAGCGCGUCUCCCCCCUAAGGAGAAGACUGCGGGUUCGAGGCCCGUAUGGACCG", "note": "[G6A A21G U32C U59G C66U A70C]", "yeast fitness": "≤ 0.5"}
{"variant": "GUUCCAUUGGCGUAAUGGUAACGCGUCUCCCUCCUAAGGGGAAAACUGCGGGUUCGAGUCCCGUACGGAACG", "note": "[G6A A40G G44A]", "yeast fitness": 0.614}
{"variant": "GUUCCAUUGGAGUAAUGGUAACGCGUCUCCCUCCUAAGGAGAAGAAUGCGGGUUCGGGUCCCGUACGGAACG", "note": "[G6A C11A C46A A57G]", "yeast fitness": "≤ 0.5"}
{"variant": "GUUCCAUUGGCGUAAUGGUAACGCGUCUCCCUCCUAAGGAGAAGACUGCGGGUUCGCGUCCCAUCCGGACCG", "note": "[G6A A57C G63A A65C A70C]", "yeast fitness": "≤ 0.5"}
{"variant": "GUUCCAUUGGCGUAAUGGUAACGCGUCUCCCUCCUAUGGAGAAGACUGCGGGUUCGAGUCCCGUACGGAACG", "note": "[G6A A37U]", "yeast fitness": 0.64}
{"variant": "GUUCCAUUGGCGUAAUGGUAACGCGUCUCCCUCCUUAGGAGAAGACUGCGGGUUCGAGUCCCGUAUAGAACG", "note": "[G6A A36U C66U G67A]", "yeast fitness": "≤ 0.5"}
{"variant": "GUUCCAUUGGCGUAAUGGUAACGCGUCUCCCUCCUAAGGAGUAGACUGCGGGUUCGAAUCCCGUACGGAACG", "note": "[G6A A42U G58A]", "yeast fitness": 0.634}
{"variant": "GUUCCAUUGGAGUAAUGGUAACGGGUCUCCCUCCUAAGGAGUAGACUGCGGGUUCGAGUCCCGUACGGAACG", "note": "[G6A C11A C24G A42U]", "yeast fitness": "≤ 0.5"}
{"variant": "GUUCCAUUGGCGUAAUGGUAACGCGUCUCCCUCCUAUGGAGAAGACUGCGGGUUGGAGUCCCGUAUGGAACG", "note": "[G6A A37U C55G C66U]", "yeast fitness": "≤ 0.5"}
{"variant": "GUUCCAUUGGCGUAAUGGUAACGCGUCUCCCUCCUAAGGAGAAGGCUGCGGGUUCGAGUCCCGUACGGACCG", "note": "[G6A A45G A70C]", "yeast fitness": 0.856}
{"variant": "GUUCCAUUGGAGUAGUGGUAACGCGUCUCCCUCCUAAGGAGAAGACUGGGCGUUCGAGUCCCGUACGAAACG", "note": "[G6A C11A A15G C49G G51C G68A]", "yeast fitness": "≤ 0.5"}
{"variant": "GUUCCAUUGGCGUAAUGGUAACGCGUCUCCCUCCUAAGGAGGAGACUGCGGGUUCGAGUCCCGCACGGAACG", "note": "[G6A A42G U64C]", "yeast fitness": 0.629}
{"variant": "GUUCCAUUGGCGUAAUGGUAACGCGUCUCCCUCCUAAGGGGAAGUCUGCGGGUUCAAGUCCCGUACGGAACG", "note": "[G6A A40G A45U G56A]", "yeast fitness": "≤ 0.5"}
{"variant": "GUUCCAUUGGCGUAAUGGUAACGCGUCUCCCUCCUAUGGAGAAGACUGCGGGUUCGAGUCCGGUACGGAACG", "note": "[G6A A37U C62G]", "yeast fitness": "≤ 0.5"}
{"variant": "GUUCCAUUGGCGUAAUGGUAACGCGUCUCCCUCCUUAGGAGAAGACUGCGGGUUCGAGUCGCGUACGGAACG", "note": "[G6A A36U C61G]", "yeast fitness": 0.646}
{"variant": "GUUCCAUUGGAGUAAUGGUAACGCGUCUCCCUCCUAAGGAGAAGACUGCGGGUUCGAGUCCCGUACGGAACG", "note": "[G6A C11A]", "yeast fitness": 0.639}
{"variant": "GUUCCAUUGGCGUAAUGGUAACGCGUCUCCCUCCUGAGGAGAAGACUACGGGUUCGAGUCCCGUACGGAACG", "note": "[G6A A36G G48A]", "yeast fitness": 0.59}
{"variant": "GUUCCAUUGGCGUAAUGGUAACGCGUCUCCCUCCUAAGGAGCAGACUACGGGUUCGAGUCCUGUACGGAACG", "note": "[G6A A42C G48A C62U]", "yeast fitness": 0.698}
{"variant": "GUUCCAUUGGCGUAAUGGUAACGCGUCUCCCUCCUAGGGAGAAGACUGCGGGGUCGAGUCCCGUACGGAACG", "note": "[G6A A37G U53G]", "yeast fitness": "≤ 0.5"}
{"variant": "GUUCCAUUGGCGUAAUGGUAACGCGUCUCCCUCCUAAGGAGAAGUCUGCGGGUUCGCGUCCCGUACGGAACG", "note": "[G6A A45U A57C]", "yeast fitness": "≤ 0.5"}
{"variant": "GUUCCAUUGGCGUAAUGGUAACGCGUCUCCCUCCUAAGGUGAAGACUGCGGGUUCCAGUCCCGUACGGAACG", "note": "[G6A A40U G56C]", "yeast fitness": "≤ 0.5"}
{"variant": "GUUCCAUUGGCGUAAUGGUAACGCGUCUCCCUCCUAAGGAGAAGUCUGCGAGUUCGAGUCCCGUACGGAACG", "note": "[G6A A45U G51A]", "yeast fitness": "≤ 0.5"}
{"variant": "GUUCCAUUGGCGUAAUGGUAACGCGUCUCCCUCCUAAGGAGCAGACUGCGGGUUCGAGUCCAGUACGGAACG", "note": "[G6A A42C C62A]", "yeast fitness": 0.97}
{"variant": "GUUCCAUUGGCGUAAUGGUAACGCGUCUCCCUCCUAAGGAGAAGCGUGCGGGUUCGAGUCCCGUAUGGAACG", "note": "[G6A A45C C46G C66U]", "yeast fitness": "≤ 0.5"}
{"variant": "GUUCCAUUGGAGUCAUGGCAACACGUCUCCCACCUAAGGAGCAGACUGCGGGUUCGAGUCCCGUACGGAACG", "note": "[G6A C11A A14C U19C G23A U32A A42C]", "yeast fitness": 0.532}
{"variant": "GUUCCAUUGGCGUAAUGGUAACGCGUCUCCCUCCUGAGGAGAAGACUGCGGGUUCGAGUGCCGUAUGGAACG", "note": "[G6A A36G C60G C66U]", "yeast fitness": "≤ 0.5"}
{"variant": "GUUCCAUUGGCGUAAUGGUAACGCGUCUCCCUCCUACGGAGCAGACUGCGGGUUCGAGUCCCGUACGGCACG", "note": "[G6A A37C A42C A69C]", "yeast fitness": "≤ 0.5"}
{"variant": "GUUCCAUUGGCGUAAUGGUAACGCGUCUCCCUCCUGAGGAGAAGACUGCGGGUUCGAGUCCCGUACGGAACG", "note": "[G6A A36G]", "yeast fitness": 0.89}
{"variant": "GUUCCAUUGGCGUAAUGGUAACGCGUCUCCCUCCUUAGGAGAAGACUGCGGGUUCGAGUCCCGUACGGAACG", "note": "[G6A A36U]", "yeast fitness": 0.604}
{"variant": "GUUCCAUUGGCGUAAUGGUAACGCGUCUCCCUCCUAAGGUGAAGACUGCGGGUUCGAGUCCCGUACGGCACG", "note": "[G6A A40U A69C]", "yeast fitness": 0.581}
{"variant": "GUUCCAUUGGCGUAAUGGUAACGCGUCUCCCUCCUAAGGAGAAGGCUGCGGGUUCGAGUCCCGUACGGCACG", "note": "[G6A A45G A69C]", "yeast fitness": 0.748}
{"variant": "GUUCCAUUGGCGUAAUGGUAACGCGUCUCCCUCCUAGGGAGAAGACUGCGCGUUCGAGUCUCGUACGGAACG", "note": "[G6A A37G G51C C61U]", "yeast fitness": 0.528}
{"variant": "GUUCCAUUGGAGUAAUGGUAACGCGUCUCCCUCCUAAGGGGAAGACUGCGGGUUCCAGUCGCGUACGGAUCG", "note": "[G6A C11A A40G G56C C61G A70U]", "yeast fitness": "≤ 0.5"}
{"variant": "GUUCCAUUGGCGUAAUGGUAACGCGUCUCCCUCCUAAGGAGAGGACUGCGGGUUCGAGCCCCGUACGGAACG", "note": "[G6A A43G U59C]", "yeast fitness": 0.595}
{"variant": "GUUCCAUUGGCGUAAUGGUAGCGCGUCUCCCUCCUAAGGAGAAGACUGCGGGUUCGACCCCCGUACGGAACG", "note": "[G6A A21G G58C U59C]", "yeast fitness": 0.661}
{"variant": "GUUCCAUUGGCGUAAUGGUAACGCGUCUCCCUCCUAAGGAGAAGUCUGCGGGUUCGAGUCCCGUACGGUACG", "note": "[G6A A45U A69U]", "yeast fitness": 0.826}
{"variant": "GUUCCAUUGGCGUAAUGGUAACGCGUCUCCCUCCUAAGGAGAUGAAUGCGGGUUCGAGUCCCGUACGGAACG", "note": "[G6A A43U C46A]", "yeast fitness": 0.649}
